Laboratory results taken from ChEMBL document CHEMBL5712900, “JQ1 affects BRD2-dependent and independent transcription regulation without disrupting H4-hyperacetylated chromatin states” (2018).
Activity calls are given as the source filed them. The rule behind the calls is not given here.

How the values were obtained:
NCI-H23 [1] = assay: Effect in H3K27ac global level in human NCI-H23 cells at 500 nM incubated for 24 hrs by Chip-seq assay; assay type: functional, cell-based
NCI-H23 [2] = assay: Induction of apoptosis in human NCI-H23 cells at 5 to 5000 nM incubated for 24 hsr by Green Apoptosis assay; assay type: functional, cell-based; details: dose 5-5000 nM, time 24.0 hrs
In short: (§1)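 RFP-labelled H23 cells were seeded at 8,000 cells/well one day ahead and given JQ1 at 5, 50, 500, 1,000 or 5,000 nM. For apoptosis, Caspase-3/7 Green reagent (DEVD–NucView488) was added with the drug. Plates were imaged hourly for 24 h. Red (proliferating) or green (apoptotic) objects were counted per image and expressed as fold change versus 0 h.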

NCI-H23 [3] = assay: Antiproliferation activity against human NCI-H23 cells assessed as decrease in cell proliferation at 5 to 5000 nM incubated for 24 hrs by Green Apoptosis Assay; assay type: functional, cell-based; details: dose 5-5000 nM; in short: as §1
NCI-H23 [4] = assay: Down regulation of FOSL1 protein expression in human NCI-H23 cells at 500 nM measured after 3 to 24 hrs by […]; assay type: functional, cell-based; details: time 3-24 hrs
NCI-H23 [5] = assay: Down regulation of FOSL1 gene expression in human NCI-H23 cells at 500 nM measured after 3 to 24 hrs by qPCR analysis; assay type: functional, cell-based; details: time 3-24 hrs
In short: (§2)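 H23 cells were grown in RPMI-1640 with 10% FBS and plated 48 h before treatment at 170,000 cells/ml. Medium was replaced with fresh medium containing 500 nM JQ1 or matched DMSO, and cells were harvested at 3, 6, 12 and 24 h. Total RNA was extracted with TRIzol and assayed by SYBR qPCR (40 cycles). Expression was normalized to GAPDH and compared with DMSO. There were three biological replicates, each run in duplicate twice.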

NCI-H23 [6] = assay: Effect in H4K5acK8ac global level Promoter region in human NCI-H23 cells at 500 nM incubated for 24 hrs by Chip-seq assay; assay type: functional, cell-based
In short: (§3)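 H23 cells received 500 nM JQ1 or DMSO for 24 h and then underwent formaldehyde crosslinking. For spike-in ChIP-seq, H23 chromatin was mixed with Drosophila chromatin at 400:1 for H4K5acK8ac or 600:1 for BRD2, adding anti-H2Av antibody. Reads were normalized to Drosophila counts, with two biological replicates. Signals were averaged over peaks from untreated cells, and differential H4K5acK8ac peaks were called at FDR <0.05.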

NCI-H23 [7] = assay: Effect in H4K5acK8ac global level enhancer region in human NCI-H23 cells at 500 nM incubated for 24 hrs by Chip-seq assay; assay type: functional, cell-based; in short: as §3
NCI-H23 [8] = assay: Effect in H4K5acK8ac global level super enhancer region in human NCI-H23 cells at 500 nM incubated for 24 hrs by Chip-seq assay; assay type: functional, cell-based; in short: as §3
NCI-H23 [9] = assay: Effect in H4K5acK8ac subpopulation level in human NCI-H23 cells at 500 nM incubated for 24 hrs by Chip-seq assay; assay type: functional; in short: as §3
NCI-H23 [10] = assay: Effect in H3K27ac subpopulation level in human NCI-H23 cells at 500 nM incubated for 24 hrs by Chip-seq assay; assay type: functional, cell-based
NCI-H23 [11] = assay: Down regulation of BRD2 gene expression in human NCI-H23 cells at 500 nM measured after 3 to 24 hrs by qPCR analysis; assay type: functional, cell-based; details: time 3-24 hrs; in short: as §2
NCI-H23 [12] = assay: Down regulation of BRD4 gene expression in human NCI-H23 cells at 500 nM measured after 3 to 24 hrs by qPCR analysis; assay type: functional, cell-based; details: time 3-24 hrs; in short: as §2
NCI-H23 [13] = assay: Down regulation of CFLAIR gene expression in human NCI-H23 cells at 500 nM measured after 3 to 24 hrs by qPCR analysis; assay type: functional, cell-based; details: time 3-24 hrs; in short: as §2
NCI-H23 [14] = assay: Down regulation of BCL2 gene expression in human NCI-H23 cells at 500 nM measured after 3 to 24 hrs by qPCR analysis; assay type: functional, cell-based; details: time 3-24 hrs; in short: as §2
NCI-H23 [15] = assay: Down regulation of WNT2 gene expression in human NCI-H23 cells at 500 nM measured after 3 to 24 hrs by qPCR analysis; assay type: functional, cell-based; details: time 3-24 hrs; in short: as §2
NCI-H23 [16] = assay: Down regulation of WNT5A-2 gene expression in human NCI-H23 cells at 500 nM measured after 3 to 24 hrs by qPCR analysis; assay type: functional, cell-based; details: time 3-24 hrs; in short: as §2
NCI-H23 [17] = assay: Effect on CTNNB1 gene expression in human NCI-H23 cells at 500 nM measured after 3 to 24 hrs by qPCR analysis; assay type: functional, cell-based; details: time 3-24 hrs; in short: as §2
NCI-H23 [18] = assay: Upregulation of MYC gene expression in human NCI-H23 cells at 500 nM measured after 3 to 24 hrs by qPCR analysis; assay type: functional, cell-based; details: time 3-24 hrs; in short: as §2
[19] = target: Bromodomain-containing protein 2 (Homo sapiens) (UniProt P25440); details: NCI-H23, dose 500.0 nM, time 24.0 hrs
Bromodomain-containing protein 2 (Homo sapiens), sequence (P25440 whole entry, looked up): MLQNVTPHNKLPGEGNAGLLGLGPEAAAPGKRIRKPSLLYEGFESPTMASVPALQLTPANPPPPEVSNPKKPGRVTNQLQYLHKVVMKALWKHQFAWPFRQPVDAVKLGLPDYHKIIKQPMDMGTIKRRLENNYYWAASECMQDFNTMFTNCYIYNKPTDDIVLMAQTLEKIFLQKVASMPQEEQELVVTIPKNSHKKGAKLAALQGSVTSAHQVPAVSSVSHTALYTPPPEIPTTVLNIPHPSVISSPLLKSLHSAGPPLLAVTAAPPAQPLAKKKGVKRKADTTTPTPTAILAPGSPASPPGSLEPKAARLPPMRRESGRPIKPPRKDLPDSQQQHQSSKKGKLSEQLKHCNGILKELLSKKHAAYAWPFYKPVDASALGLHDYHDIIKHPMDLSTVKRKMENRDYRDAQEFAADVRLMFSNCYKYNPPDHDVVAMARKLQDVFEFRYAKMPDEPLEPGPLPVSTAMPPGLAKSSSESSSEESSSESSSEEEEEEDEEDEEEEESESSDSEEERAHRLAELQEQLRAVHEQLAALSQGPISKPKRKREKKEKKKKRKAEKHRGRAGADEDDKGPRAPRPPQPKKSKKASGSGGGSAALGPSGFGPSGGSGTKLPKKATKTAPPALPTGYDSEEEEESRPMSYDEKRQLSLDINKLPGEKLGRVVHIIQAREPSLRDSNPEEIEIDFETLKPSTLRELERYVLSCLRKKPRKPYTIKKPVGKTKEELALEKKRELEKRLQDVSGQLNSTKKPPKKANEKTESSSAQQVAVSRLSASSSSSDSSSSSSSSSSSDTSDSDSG

For `Cc1sc2c(c1C)C(c1ccc(Cl)cc1)=N[C@@H](CC(=O)OC(C)(C)C)c1nnc(C)n1-2`, the Activity (NCI-H23 [1]) was “inactive”, the Activity (NCI-H23 [2]) was “Active” and the Activity (NCI-H23 [3]) was “Active”. The Activity (NCI-H23 [4]) was “Active”, the Activity (NCI-H23 [5]) was “Active” and the Activity (NCI-H23 [6]) was “inactive”. For the same compound, the Activity (NCI-H23 [7]) was “inactive”, the Activity (NCI-H23 [8]) was “inactive” and the “fold change (FC)” value (NCI-H23 [9]) was 2. For the same compound, the Activity (NCI-H23 [10]) was “Active”, the Activity (NCI-H23 [11]) was “inactive” and the Activity (NCI-H23 [12]) was “inactive”. For the same compound, the Activity (NCI-H23 [13]) was “Active”, the Activity (NCI-H23 [14]) was “Active” and the Activity (NCI-H23 [15]) was “Active”. For the same compound, the Activity (NCI-H23 [16]) was “Active”, the Activity (NCI-H23 [17]) was “Active” and the Activity (NCI-H23 [18]) was “Active”. For the same compound, the inhibition [19] was 100%.
